Source: PubChem BioAssay
Most compounds without a hit are left out; they make up all but 2.6% or so of the library.
NR2E3 ag-1 = activates human photoreceptor nuclear receptor NR2E3; Q9Y5X4; GST-NR2E3/biotin-RetCOR TR-FRET, 1536-well; AID 2300; 320,000 compounds, 0.12% hits; inhibition of corepressor binding, % at 4.78 µM;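 active = percent inhibition above the cutoff of mean plus 3 SD of all tested compounds, set per screening campaign, cut at about 20% in these data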;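 note: 0% = DMSO wells and 100% = biotin wells as full block of FRET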
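system = GST-tagged NR2E3 plus biotinylated RetCOR corepressor | input = 1.35 nM GST-NR2E3 | also added = 7 nM biotin-RetCOR | schedule = 5 h incubation at 4 °C | measured by = TR-FRET with europium anti-GST and streptavidin-D2, 340 nm excitation | read-out = percent loss of FRET ratio relative to control wells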
rCAG binder = molecules binding r(CAG) RNA repeats; inhibition, % at 3 µM; AID 651821; 370,000 compounds, 1.3% hits; r(CAG) RNA repeat, TO-PRO-1 dye displacement fluorescence;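 active = inhibition above the plate cutoff, the mean of all test compounds on that plate plus 3 SD, cut at about 35% in these data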;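 note: 0% = DMSO alone and 100% = 100 µM mitoxantrone as full dye displacement; higher means more dye released from RNA so lower well fluorescence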
NR1D1 modulator = modulates human Rev-erb alpha binding to DNA. P20393. Rev-erbα–FITC-DNA binding, fluorescence polarization, 90 min. activity, % at 10 µM. 370,000 compounds, 0.79% hits;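 active = activity above about 14%, limit read from the data; passing the limit was not always enough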;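 note: 0% = DMSO wells with 35 nM protein and 100% = DMSO wells with 750 nM protein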
Target sequence (P20393 whole entry, looked up): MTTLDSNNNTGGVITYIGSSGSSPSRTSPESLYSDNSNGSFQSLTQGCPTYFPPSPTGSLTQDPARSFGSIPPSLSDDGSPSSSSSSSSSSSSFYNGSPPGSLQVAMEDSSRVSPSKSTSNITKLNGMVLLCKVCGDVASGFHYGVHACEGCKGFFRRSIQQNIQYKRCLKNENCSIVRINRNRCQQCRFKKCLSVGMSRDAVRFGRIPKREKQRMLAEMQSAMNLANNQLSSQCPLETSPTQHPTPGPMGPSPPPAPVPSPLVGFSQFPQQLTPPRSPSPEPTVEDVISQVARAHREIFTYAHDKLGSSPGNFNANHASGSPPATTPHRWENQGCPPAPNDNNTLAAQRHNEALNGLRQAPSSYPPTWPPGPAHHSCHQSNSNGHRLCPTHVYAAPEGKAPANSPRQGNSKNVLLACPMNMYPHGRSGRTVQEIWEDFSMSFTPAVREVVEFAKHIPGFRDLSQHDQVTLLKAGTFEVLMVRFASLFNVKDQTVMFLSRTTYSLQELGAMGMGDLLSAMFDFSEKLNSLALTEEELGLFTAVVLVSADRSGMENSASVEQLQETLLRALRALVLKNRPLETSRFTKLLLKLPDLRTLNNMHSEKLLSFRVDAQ
NR2E3 ag-2 = human photoreceptor-specific nuclear receptor agonism; 360,000 compounds, 0.35% hits; Q9Y5X4; CHO-S Gal4-NCOR/VP16-NR2E3 two-hybrid, luciferase; AID 602229; inhibition of corepressor binding, % at 3.98 µM;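 active = inhibition above the mean of all tested compounds plus 3 SD, cut at about 70% in these data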;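 note: 0% = DMSO with NR2E3 transfected cells and 100% = cells lacking NR2E3 construct; higher means lower luciferase signal from less NR2E3 corepressor binding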
PG9 Ab binder = binds the HIV-1 gp120 antibody PG9. AID 624416. TR-FRET gp120-PG9 antibody binding. inhibition, % at 6.7 µM. 360,000 compounds, 0.43% hits; in the data active = inhibition above about 8.5%
PG9 binder conf = PG9 antibody binding, confirmed; shares compounds with PG9 Ab binder; TR-FRET PG9 antibody binding, biochemical; inhibition, % at 6.7 µM; 1,500 compounds, 90% hits; AID 651571; in the data active = inhibition above about 9%
PGV04 Ab binding = PGV04 control antibody binding, counter-screen | shares compounds with PG9 Ab binder | 1,500 compounds, 95% hits | AID 651604 | TR-FRET PGV04 antibody-gp120 binding, biochemical | inhibition, % at 6.7 µM; in the data active = inhibition above about 9.5%
PG9 bind DR = small molecules binding HIV-1 gp120 antibody PG9. shares compounds with PG9 Ab binder. TR-FRET PG9 antibody-gp120 binding inhibition. IC50, µM. 95 tested, under 10 active. AID 651848; in the data active = IC50 below about 10 µM
PGV04 binding DR = PGV04 binding, dose response counter-screen; IC50, µM; 95 compounds, 20% hits; shares compounds with PG9 Ab binder; TR-FRET binding to control antibody PGV04
PG126 DR counter = counter-screen for PG9 binders: binding to control antibody PG126 | shares compounds with PG9 Ab binder | TR-FRET binding to antibody PG126, counterscreen | IC50, µM | 95 compounds, 20% hits | AID 651939
* = called active by the depositor; i = inactive; x = no result shown. Cut-off read from the data, not from the text of the source, unless noted: active = IC50 below about 9 µM; inactive = the rest.

SMILES	NR2E3 ag-1	rCAG binder	NR1D1 modulator	NR2E3 ag-2	PG9 Ab binder	PG9 binder conf	PGV04 Ab binding	others
Cc1cc(C(=O)c2ccccc2)cc(C)c1O	x	1	-4	-11	0	x	x
O=C(O)c1ccccc1NC(=S)NC(=O)c1sc2ccccc2c1Cl	5	18	8	-61	9.8*	17*	19*
COC(=O)c1ccc(NC(=O)c2ccc(NC(=O)c3ccco3)cc2)cc1	-34	-4	3	-3	19*	17*	11*	PG9 bind DR=i;PGV04 binding DR=>67;PG126 DR counter=>67
COCCNC(=O)c1c[nH]c2ccc(S(=O)(=O)Nc3ccc(F)cc3F)cc2c1=O	2	9	-7	-4	9.3*	22*	22*	PG9 bind DR=>67;PGV04 binding DR=>67;PG126 DR counter=>67
Cc1ccccc1NC(=O)OCc1ccccc1	-2	2	-3	-36	0	x	x
O=C(Nc1nnc([C@@H]2C[C@H](O)[C@@H](CO)O2)s1)Nc1cccc(Cl)c1Cl	x	2	-4	-48	-1	x	x
COc1ccc(C(=O)Nc2ccccc2C(=O)N(Cc2ccco2)C(C(N)=O)C(C)C)cc1 (stereo not given)	1	-3	24	-14	9.9*	19*	16*	PG9 bind DR=>67;PGV04 binding DR=i;PG126 DR counter=>67
CCN(CC)S(=O)(=O)c1ccc(N2CCOCC2)c(NS(=O)(=O)c2ccc(C(C)C)cc2)c1	-1	9	1	4	0	x	x
Cc1c(Cl)cnc(NC(=O)COC(=O)c2ccc3c(c2)OCO3)c1Cl	2	3	-1	-10	28*	16*	30*
O=C(Nc1nc(-c2ccc3ccccc3c2)cs1)c1ccc(N2C(=O)CCC2=O)cc1	3	5	7	-18	-1	x	x
COc1ccc2nc(NC(=O)C3CC(=O)N(c4ccccc4)C3)sc2c1 (stereo not given)	1	5	5	-13	0	x	x
CCN(C(=O)COC(=O)CCNS(=O)(=O)c1ccccc1F)c1c(N)n(Cc2ccccc2)c(=O)[nH]c1=O	x	0	2	-37	-2	x	x
COc1ccc(-c2c(-c3ccccc3OC)sc3ccccc23)cc1F	x	8	5	x	-1	x	x
CCCNC(=O)Cc1c(OC)ccc2cc(Br)ccc12	14	-1	8	17	11*	24*	31*
CCc1c(-c2cccc(F)c2)ncn1CCc1ccccc1OC	x	-3	3	x	2	x	x
O=C(Nc1ccc2oc(-c3ccncc3)nc2c1)c1ccccc1F	3	-5	6	-56	23*	32*	53*
COC(=O)C1(C)CN(S(=O)(=O)c2ccc(C)cc2)c2cc(OC)ccc2C1=O (stereo not given)	-3	4	-3	-10	8.6*	15*	18*
COc1ccc(NC(=S)N2CCN(c3ccc4c(c3)C3CCN(C(=O)OCc5ccccc5)C4C3)CC2)c(OC)c1 (stereo not given)	x	6	0	-32	0	x	x
CC(=O)c1ccc(NC(=O)COc2ccccc2C(=O)Nc2ccc(C)cn2)cc1	-1	1	13	3	26*	28*	42*
O=C(Nc1nc2c(F)cc(F)cc2s1)C1CCN(C(=O)c2ccc(F)cc2)CC1	-2	8	6	-71	9.1*	9.7*	17*
COc1ccccc1NS(=O)(=O)c1cccc(NC(=O)c2[nH]c(C)c(C(C)=O)c2C)c1	0	11	1	-26	12*	21*	19*	PG9 bind DR=>67;PGV04 binding DR=>67;PG126 DR counter=>67
COc1cc(-c2ccc3c(=O)c4ccccc4n(C)c3c2)cc(OC)c1OC	3	2	-5	11	0	x	x
c1ccc(-c2nccc(-c3ccc(-n4cnc5ccccc54)cc3)n2)cc1	-17	6	-5	3	15*	19*	14*	PG9 bind DR=i;PGV04 binding DR=i;PG126 DR counter=i
Nc1nc2nn(-c3ccccc3)nc2c(=O)[nH]1	-1	1	-4	-30	0	x	x
Cc1ccc(NC(=O)CSc2nc3c(cc2C#N)C(=O)CCC3)cc1S(=O)(=O)N(C)C	0	8	-3	-10	13*	12*	14*
SMILES	NR2E3 ag-1	rCAG binder	NR1D1 modulator	NR2E3 ag-2	PG9 Ab binder	PG9 binder conf	PGV04 Ab binding	others
CCOc1ccc(/C(O)=C2/C(=O)C(=O)N(c3ccccn3)C2c2ccc(Cl)cc2)c(C)c1 (stereo not given)	x	18	2	-38	11*	13*	19*
CC(C)CC1C(=O)N(Cc2cn(CCC3OCCCO3)nn2)CCS(=O)(=O)N1Cc1ccc(-c2cccc(N(C)C)c2)cc1 (stereo not given)	x	6	-5	-37	0	x	x
CS(=O)c1ccccc1O (stereo not given)	-1	4	2	-16	0	x	x
COCCN1CCC(CO)C1 (stereo not given)	x	2	-2	11	10*	8	11*
CCCOc1ccc(C2C(C(=O)c3ccco3)=C(O)C(=O)N2CCCn2ccnc2)cc1 (stereo not given)	4	1	2	-24	19*	24*	28*
O=C(COC(=O)CNS(=O)(=O)c1ccccc1)Nc1ncc(Cl)cc1Cl	4	5	-10	-15	0	x	x
O=C(NC1CCC(O)CC1)c1ccc(NS(=O)(=O)c2cccc([N+](=O)[O-])c2)cc1 (stereo not given)	-1	4	-7	17	0	x	x
Cc1ccc(NC(=O)C2CCCN(S(=O)(=O)c3ccc(-n4cnnn4)cc3)C2)cc1 (stereo not given)	4	4	-1	-20	0	x	x
COc1cccc2cc(C(=O)C3=C(O)C(=O)N(CCN(C)C)C3c3ccc(Cl)cc3)oc12 (stereo not given)	-3	7	0	-35	14*	22*	28*
CCC(Sc1nnc2c3ccccc3n(CC)c2n1)C(=O)Nc1sc2c(c1C#N)CCCC2 (stereo not given)	1	4	-10	3	0	x	x
Cc1ccc2c(Cl)c(C(=O)NCCCN3CCOCC3)sc2c1	x	8	-1	-20	1	x	x
COc1ccc(C(=O)/C=C/Nc2ccc(S(=O)(=O)Nc3cc(OC)nc(OC)n3)cc2)c(OC)c1	4	32	-1	11	2	x	x
CC(Sc1ccc(S(=O)(=O)N2CCN(C)CC2)cn1)C(=O)NC1CCCCC1 (stereo not given)	2	-4	6	4	0	x	x
NS(=O)(=O)c1ccc(C(=O)Nc2ccc(-c3nc4cccnc4s3)cc2)cc1	5	1	0	-98	1	x	x
